In PubChem BioAssay:
Records with an inconclusive call do not appear.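 How the source made its calls, unless noted: active means viability increase at or above a cutoff of the median across tested compounds plus 3 SD (cut at about 8.5% in these data, passing the limit was not always enough); inconclusive means some gains above the cutoff, reason not given; inactive means the rest.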

Assays:
[1] = S. cerevisiae growth inhibition in permissive medium (OD615), pilot counter-assay for S. cerevisiae lifespan shortening project, permissive growth control (AID 705;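 active means growth inhibition above 25% in both replicates, a cutoff set 3 SD above the mean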); settings: OD615, 24 h, at 10 µM, stronger effect = higher value
How it was run: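 assay system = Saccharomyces cerevisiae strain carrying genetically modified DeaD replicative-lifespan system | medium = SC raffinose/galactose permissive medium | dosing = 10 µM single dose, 0.25% DMSO | schedule = 24 h compound exposure at 30 °C after 4 h pre-growth | measured by = OD at 615 nm | read-out basis = growth inhibition from lowered OD615 after 24 h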

[2] = S. cerevisiae growth inhibition in restrictive medium, OD615, pilot screen, restrictive growth control, yeast lifespan reduction project (AID 706;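 active means growth inhibition above a set limit, 3 SD over mean compound inhibition, in both replicates, cut at about 43% in these data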;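 further: modified DeaD lifespan yeast strain shifted to restrictive glucose medium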); settings: OD615, 48 h, at 10 µM, stronger effect = higher value
How it was run: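 Buffer or medium: CSMM-D glucose medium. Material: genetically modified Saccharomyces cerevisiae, DeaD replicative lifespan assay strain. Times: 48 h compound exposure at 30 °C. Measured by: optical density at 615 nm.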

[3] = doxorubicin toxicity protection in MRP-1 cells – H69AR cells, CellTiter-Glo, duplicate, MRP-1 activator project, pilot screen (AID 807); settings: H69AR viability with doxorubicin, CellTiter-Glo luminescence; at 10 µM; stronger effect = higher value;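 further: compound pretreatment 18-22 h then 72 h combined with doxorubicin; 0% = doxorubicin alone and 100% = vehicle without doxorubicin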
[4] = viability of HCT116 without oncogenic beta-catenin – human colon tumor cells, pilot screen (AID 823;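 active means cell viability at or below a set limit in both duplicate runs, the limit being the all-compound median minus 4 SD, cut at about 23% in these data, passing the limit was not always enough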;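 further: 0% = wells killed by 20 µM Hyamine and 100% = untreated DMSO cell wells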); settings: HCT116 beta-catenin knockout viability, CellTiter-Glo, 60 h; at 10 µM; stronger effect = lower value
[5] = RAM pathway blockade in budding yeast – dse1pr::URA3 reporter, 5-FOA selection, pilot screen (AID 869;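 active means inhibition over a set limit, the all-compound mean plus 3 SD, in both replicate runs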;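 further: 0% = DMSO wells with no growth and 100% = 10 µM 1-NA-PP1 with full growth; RAM network block rescues cells from 5-FOA so hits raise OD615 growth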); settings: S. cerevisiae dse1pr::URA3 5-FOA growth, OD615, 2 d; at 10 µM; stronger effect = higher value; strain carries analog-sensitive mutant Cbk1 kinase
[6] = RAM signaling pathway blockade in yeast – S. cerevisiae, Pdr1DBD-CYC8 efflux-inhibited sensitized strain, primary screen (AID 1298;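 active means RAM network inhibition above 8.4% in each of two replicates, 3 SD over the compound average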;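 further: 0% = DMSO untreated cells without growth and 100% = 10 µM 1-NA-PP1 full growth; higher means more yeast growth rescued from 5-FOA killing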); settings: S. cerevisiae cbk1-as DSE1-URA3 strain, 5-FOA growth OD615, 2 d; at 50 µM; stronger effect = higher value

CCCCC(NC(C)=O)c1nc2ccccc2n1CCCC (stereo not given)
inactive: growth inhibition [1] -16.8% | growth inhibition [2] -12.2% | viability increase [3] -4.34% | viability [4] 86.6% | inhibition [5] 1.69% | RAM network inhibition [6] 4.56%

O=c1[nH]c2ccc(S(=O)(=O)N3CCN(c4ccccc4F)CC3)cc2s1
inactive: growth inhibition [1] -19.3% | growth inhibition [2] -7.76% | viability increase [3] -4.17% | viability [4] 93.3% | inhibition [5] 0.75% | RAM network inhibition [6] 4.21%

c1nc(NCCN2CCOCC2)c2sc3nc(N4CCOCC4)c4c(c3c2n1)CCC4
inactive: growth inhibition [1] -7.6% | growth inhibition [2] 6.11% | viability increase [3] -6.1% | viability [4] 84.8% | inhibition [5] 2.26% | RAM network inhibition [6] 8.21%

O=C1c2ccccc2C(=O)N1CCCC(=O)N1CCc2ccccc21
inactive: growth inhibition [1] -21.9% | growth inhibition [2] 8.75% | viability increase [3] -0.37% | viability [4] 95.7% | inhibition [5] 2.44% | RAM network inhibition [6] 10.1%

Cc1ccc(CNC(=O)CCS(=O)(=O)c2cccc3nonc23)cc1
inactive: growth inhibition [1] 8.16% | growth inhibition [2] -4.57% | viability increase [3] -0.35% | viability [4] 98.8% | inhibition [5] 1.71% | RAM network inhibition [6] 5.43%

Cc1ccc2c(c1)c(C)c(C)n2CC(O)Cn1nnc2ccccc21 (stereo not given)
inactive: growth inhibition [1] -9.66% | growth inhibition [2] -5.1% | viability increase [3] -5.06% | viability [4] 82.3% | inhibition [5] 0.335% | RAM network inhibition [6] 2.28%

O=c1[nH]c2ccc(S(=O)(=O)NCc3ccccn3)cc2s1
inactive: growth inhibition [1] -13.7% | growth inhibition [2] 2.04% | viability increase [3] -1.44% | viability [4] 95.8% | inhibition [5] 1.35% | RAM network inhibition [6] 6.28%

Cc1ccc2c(c1)c(C)c(C)n2CC(O)Cn1nc(C)cc1C (stereo not given)
inactive: growth inhibition [1] -13% | growth inhibition [2] 3.35% | viability increase [3] -4.76% | viability [4] 87.1% | inhibition [5] 2.1% | RAM network inhibition [6] 0.58%

COC(=O)CCC(=O)Oc1ccc(OC(=O)CCC(=O)OC)cc1
inactive: growth inhibition [1] 7.12% | growth inhibition [2] 2.51% | viability increase [3] -4.94% | viability [4] 72.9% | inhibition [5] 1.48% | RAM network inhibition [6] 0.94%

NC(=O)C1CCN(C(=O)CCCCCn2c(=O)[nH]c3ccsc3c2=O)CC1
inactive: growth inhibition [1] -14% | growth inhibition [2] -8.6% | viability increase [3] -3.22% | viability [4] 96.4% | inhibition [5] 0.97% | RAM network inhibition [6] 3.54%

CC12COC3(C(=O)Nc4cccnc4)CC1CCC32C (stereo not given)
inactive: growth inhibition [1] -5.62% | growth inhibition [2] 1.04% | viability increase [3] -2.08% | viability [4] 109% | inhibition [5] 1.51% | RAM network inhibition [6] 2.55%

COc1ccc2c(c1)SC1=NCCS(=O)(=O)N12
inactive: growth inhibition [1] -7.75% | growth inhibition [2] -10.4% | viability increase [3] -2.86% | viability [4] 105% | inhibition [5] 0.315% | RAM network inhibition [6] 4.32%

O=C(CS(=O)(=O)c1c[nH]c2ccccc12)Nc1ccc2c(c1)OCCO2
inactive: growth inhibition [1] -12.2% | growth inhibition [2] -1.07% | viability increase [3] -3.49% | viability [4] 95.7% | inhibition [5] 2.55% | RAM network inhibition [6] 1.93%

C=CCn1c(=O)[nH]c2cc(C(=O)N3CCN(c4cccc(Cl)c4)CC3)ccc2c1=O
inactive: growth inhibition [1] -16.5% | growth inhibition [2] -12.3% | viability increase [3] -6.95% | viability [4] 79.3% | inhibition [5] 3.33% | RAM network inhibition [6] 3.07%

Cc1cc(C)n(-c2cc(=O)n(C)c(=O)n2C)n1
inactive: growth inhibition [1] 1.39% | growth inhibition [2] -9.85% | viability increase [3] -2.96% | viability [4] 92.3% | inhibition [5] 0.755% | RAM network inhibition [6] 4.35%

CCN(CC)C(=O)c1cn(CC)c(=O)c2cc(OC)c(OC)cc12
inactive: growth inhibition [1] -18.9% | growth inhibition [2] 2.04% | viability increase [3] -3.37% | viability [4] 103% | inhibition [5] 0.93% | RAM network inhibition [6] 2.76%

N#C/C(=C1\CCCN1)c1ccc2ccccc2n1
inactive: growth inhibition [1] 1.03% | growth inhibition [2] 3.25% | viability increase [3] -4.02% | viability [4] 94.2% | inhibition [5] 2.02% | RAM network inhibition [6] 3.18%

Cc1cccc(N2CCN(C(=O)c3ccc(NC(=O)C4CCCO4)cc3)CC2C)c1 (stereo not given)
inactive: growth inhibition [1] -10.9% | growth inhibition [2] 6.01% | viability increase [3] -2.33% | viability [4] 105% | inhibition [5] 1.11% | RAM network inhibition [6] 4.83%

CCOC(=O)CNC(=O)c1cn(CC)c(=O)c2cc(OC)c(OC)cc12
inactive: growth inhibition [1] -14.4% | growth inhibition [2] -5.67% | viability increase [3] -2.48% | viability [4] 103% | inhibition [5] 2.65% | RAM network inhibition [6] 2.7%

CC(C)Sc1nc(N)c2c3c(sc2n1)CN(C)CC3
inactive: growth inhibition [1] -10.7% | growth inhibition [2] 9.69% | viability increase [3] -3.04% | viability [4] 101% | inhibition [5] 1.16% | RAM network inhibition [6] 5.2%
